Columns and labels:
[1] = Inhibition of Cryptococcus neoformans beta-carbonic anhydrase incubated for 15 mins prior to testing by stopped-flow CO2 hydration assay
In short: (§1)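 CO2 was 1.7–17 mM. Initial rates were taken from at least six traces of the first 5–10% of reaction over 10–100 s, with uncatalysed rates subtracted. Inhibitor dilutions were in water down to 0.01 nM, preincubated with enzyme 15 min at room temperature.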

[2] = Inhibition of Brucella suis beta-carbonic anhydrase 1 incubated for 15 mins prior to testing by stopped-flow CO2 hydration assay
In short: (§2)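 Stopped-flow CO2 hydration; 0.2 mM phenol red read at 557 nm in 10 mM Hepes pH 7.4, 10 mM Tris-HCl, 0.1 M NaSO4; CO2 1.7–17 mM. Inhibitor (10 mM water stock, diluted down to 0.01 nM) preincubated with enzyme 15 min at room temperature. Initial rates from at least six traces of the first 5–10% of reaction, over 10–100 s, with uncatalysed rates subtracted.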

[3] = Inhibition of Brucella suis beta-carbonic anhydrase 2 incubated for 15 mins prior to testing by stopped-flow CO2 hydration assay; in short: as §2
[4] = Inhibition of Leishmania donovani chagasi beta-carbonic anhydrase incubated for 15 mins prior to testing by stopped-flow CO2 hydration assay; in short: as §1
[5] = Selectivity ratio of Ki for human alpha-carbonic anhydrase 1 to Ki for Cryptococcus neoformans beta-carbonic anhydrase
In short: (§3)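 Ki ratio, human CA isoform Ki divided by pathogen β-CA Ki, used as an index of selectivity for the pathogen enzyme over the human enzyme.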

[6] = Selectivity ratio of Ki for human alpha-carbonic anhydrase 1 to Ki for Brucella suis beta-carbonic anhydrase 1
[7] = Selectivity ratio of Ki for human alpha-carbonic anhydrase 1 to Ki for Brucella suis beta-carbonic anhydrase 2
[8] = Selectivity ratio of Ki for human alpha-carbonic anhydrase 1 to Ki for Leishmania donovani chagasi beta-carbonic anhydrase; in short: as §3
[9] = Selectivity ratio of Ki for human alpha-carbonic anhydrase 2 to Ki for Cryptococcus neoformans beta-carbonic anhydrase; in short: as §3
[10] = Selectivity ratio of Ki for human alpha-carbonic anhydrase 2 to Ki for Brucella suis beta-carbonic anhydrase 1
[11] = Selectivity ratio of Ki for human alpha-carbonic anhydrase 2 to Ki for Brucella suis beta-carbonic anhydrase 2
[12] = Selectivity ratio of Ki for human alpha-carbonic anhydrase 2 to Ki for Leishmania donovani chagasi beta-carbonic anhydrase; in short: as §3
[13] = test system: Brucella suis; test: Potency index, ratio of acetazolamide Ki to compound Ki for Brucella suis beta-carbonic anhydrase 2
[14] = test system: Brucella suis; test: Potency index, ratio of benzolamide Ki to compound Ki for Brucella suis beta-carbonic anhydrase 2
[15] = test system: Brucella suis; test: Potency index, ratio of dichlorphenamide Ki to compound Ki for Brucella suis beta-carbonic anhydrase 2
[16] = test system: Brucella suis; test: Potency index, ratio of acetazolamide Ki to compound Ki for Brucella suis beta-carbonic anhydrase 1
[17] = test system: Brucella suis; test: Potency index, ratio of benzolamide Ki to compound Ki for Brucella suis beta-carbonic anhydrase 1
[18] = test system: Brucella suis; test: Potency index, ratio of dichlorphenamide Ki to compound Ki for Brucella suis beta-carbonic anhydrase 1

Structure (SMILES) | Ki [1] | Ki [2] | Ki [3] | Ki [4] | Ratio Ki [5] | Ratio Ki [6] | Ratio Ki [7] | Ratio Ki [8] | Ratio Ki [9] | Ratio Ki [10] | Ratio Ki [11] | Ratio Ki [12] | Ratio Ki [13] | Ratio Ki [14] | Ratio Ki [15] | Ratio Ki [16] | Ratio Ki [17] | Ratio Ki [18]
NS(=O)(=O)c1ccc(/N=C/c2ccc(-c3ccccc3)cc2)c(F)c1 | 9.5 nM | 523 nM | 161 nM | 155 nM | 159 | 2.9 | 9.4 | 9.7 | 52.4 | 1 | 3.1 | 3.2 | 2 |  |  |  |  | 
NS(=O)(=O)c1ccc(/N=C/c2ccco2)c(F)c1 | 11.6 nM | 308 nM | 162 nM | 168 nM | 21.3 | 0.8 | 1.5 | 1.5 | 5.5 | 0.2 | 0.4 | 0.4 | 2 |  |  |  |  | 
CSc1ccc(/C=N/CCc2ccc(S(N)(=O)=O)cc2)cc1 | 21.8 nM | 79.4 nM | 28.7 nM | 216 nM | 135 | 37 | 102 | 13.6 | 32.5 | 8.9 | 24.7 | 3.3 | 10 | 10 | 10 |  |  | 
NS(=O)(=O)c1ccc(CC/N=C/c2c[nH]c3ccc(Br)cc23)cc1 | 0.95 nM | 24.9 nM | 2.45 nM | 2030 nM | 1840 | 70.2 | 714 | 0.9 | 627 | 23.9 | 243 | 0.3 | 100 | 100 | 100 | 2 | 2 | 2
COc1ccc(/C=N/CCc2ccc(S(N)(=O)=O)cc2)c(O)c1 | 17 nM | 110 nM | 21.9 nM | 190 nM | 258 | 40.2 | 201 | 23.2 | 40.9 | 6.4 | 31.8 | 3.7 | 10 | 10 | 10 |  |  | 
NS(=O)(=O)c1ccc(CC/N=C/c2ccc(-c3ccccc3)cc2)cc1 | 1.44 nM | 59.7 nM | 15.1 nM | 542 nM | 4860 | 117 | 465 | 12.9 | 487 | 11.7 | 46.5 | 1.3 | 10 | 10 | 10 |  |  | 
NS(=O)(=O)c1ccc(/N=C/c2csc3ccccc23)cc1 | 16.7 nM | 1030 nM | 207 nM | 1420 nM | 183 | 3 | 14.8 | 2.1 | 39.8 | 0.6 | 3.2 | 0.5 |  |  |  |  |  | 
NS(=O)(=O)c1ccc(/N=C/c2ccc(-c3ccccn3)cc2)cc1 | 21.7 nM | 940 nM | 255 nM | 1250 nM | 202 | 4.6 | 17.1 | 3.5 | 31.4 | 0.7 | 2.7 | 0.5 |  |  |  |  |  | 
NS(=O)(=O)c1ccc(/N=C/c2ccccc2)c(F)c1 | 0.56 nM | 11.5 nM | 2.31 nM | > 2500 nM | 891 | 43.2 | 216 | < 0.2 | 1270 | 61.5 | 307 | 0.3 | 100 | 100 | 100 | 2 | 2 | 2
NS(=O)(=O)c1ccc(/N=C/c2ccc(Br)cc2O)cc1 | 16.9 nM | 625 nM | 23.7 nM | > 2500 nM | 256 | 6.9 | 183 | < 1.7 | 41.9 | 1.1 | 29.9 | < 0.3 | 10 | 10 | 10 |  |  | 
NS(=O)(=O)c1ccc(CC/N=C/c2c(F)c(F)cc(F)c2F)cc1 | 2.26 nM | 29.2 nM | 2.56 nM | 107 nM | 1160 | 90.1 | 1030 | 24.5 | 288 | 22.3 | 255 | 6.1 | 100 | 100 | 100 | 2 | 2 | 2
NS(=O)(=O)c1ccc(CC/N=C/c2ccc(-c3ccccn3)cc2)cc1 | 19.2 nM | 529 nM | 24.8 nM | 1240 nM | 69.9 | 2.5 | 54.2 | 1.1 | 20.9 | 0.8 | 16.3 | 0.3 | 10 | 10 | 10 |  |  | 
NS(=O)(=O)c1ccc(CC/N=C/c2ccc(S(=O)(=O)O)o2)cc1 | 12.1 nM | 682 nM | 25.7 nM | 1430 nM | 236 | 4.2 | 111 | 2 | 38.5 | 0.7 | 18.1 | 0.3 | 10 | 10 | 10 |  |  | 
NS(=O)(=O)c1ccc(CC/N=C/c2ccc(Br)cc2O)cc1 | 22.3 nM | 761 nM | 32 nM | 1980 nM | 190 | 5.6 | 132 | 2.1 | 29.9 | 0.9 | 20.8 | 0.3 | 10 | 10 | 10 |  |  | 
COc1cc([N+](=O)[O-])ccc1/C=N/CCc1ccc(S(N)(=O)=O)cc1 | 21.2 nM | 330 nM | 163 nM | 1940 nM | 10.1 | 0.7 | 1.3 | 0.1 | 7.9 | 0.5 | 1 | 0.09 | 2 |  |  |  |  | 
N#Cc1ccc(/C=N/CCc2ccc(S(N)(=O)=O)cc2)cc1 | 20.6 nM | 85.2 nM | 3.31 nM | 1400 nM | 106 | 25.7 | 662 | 1.6 | 34.6 | 8.4 | 215 | 0.5 | 100 | 100 | 100 |  |  | 
NS(=O)(=O)c1ccc(CC/N=C/c2cccc(Br)c2O)cc1 | 15.7 nM | 45.1 nM | 24.3 nM | 1270 nM | 340 | 118 | 220 | 4.2 | > 637 | > 222 | > 412 | > 7.9 | 10 | 10 | 10 |  |  | 

— ChEMBL document CHEMBL3596191, “Inhibition studies of bacterial, fungal and protozoan β-class carbonic anhydrases with Schiff bases incorporating sulfonamide moieties” (Bioorg Med Chem, 2015)
